For assay [1], the system named is L-dopa-induced AIMs in parkinsonian rats. Conditions: cited from earlier work.
The target of the next assay is muscle nAChRs (Homo sapiens, UniProt P02708+P07510+Q07001). The assay is described as follows: biochemical. The format is binding.
Assay [2] concerns L-dopa-induced AIMs in 6-OHDA lesioned rats. Conditions: cited from earlier work.
In assay [3] the test system is L-dopa-induced dyskinesias in Parkinson’s disease patients. The following applies: small clinical trial, ref http://www.neuraltus.com/pages/news.html; cited from earlier work.
In a further assay the target is human α7 nAChRs (Homo sapiens, UniProt P36544). The assay is described as follows: biochemical. The format is binding.
The subject of assay [4] is L-dopa-induced AIMs in 6-OHDA lesioned rats. The assay is described as follows: L-dopa-induced AIMs in rats with severe unilateral 6-OHDA lesion. Conditions: for AIM subtypes significantly affected by nAChR compounds: axial, oral, forelimb AIMs; for AIM subtypes significantly affected by nAChR compounds / Decrease in total AIM scores: severe dopaminergic lesion; for Decrease in total AIM scores: maximal decrease over the treatment periods, L-dopa 6 or 8 mg/kg plus benserazide 15 mg/kg sc; for Reduction in L-dopa-induced AIMs: range over the series, rats with severe nigrostriatal damage; for Total AIMs score: summary table, L-dopa 6 or 8 mg/kg plus benserazide, group not stated. The format is in vivo, rat.

For the next assay, the target named is human α3β4 nAChRs (Homo sapiens, UniProt P30926+P32297). Description: Competition membrane binding.
The test system of assay [5] is ^3H-dopamine release from rat striatal synaptosomes. The following applies: read-out: EC50 for 3H-dopamine release; rat striatum; ref Zwart et al., 2008; cited from earlier work.
In assay [6] the test system is forelimb use asymmetry in 6-OHDA lesioned rats. The assay is described as follows: Limb use asymmetry test. The format is in vivo, rat. The following applies: for % Contralateral limb use, nAChR compound: 5 min period, mean ± S.E.M of 5–9 rats. In outline: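 Unilateral intracranial 6-OHDA lesions in rats (230–250 g). Forelimb use was rated over 5 min, once before and once 60 min after sc L-dopa plus benserazide (8.0 or 6.0 mg/kg plus 15 mg/kg, depending on study). The read-out was % contralateral limb use. Test compound was given by minipump or sc injection. In one study, testing was 4 wk after L-dopa treatment began.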

Where [7] appears, read: rats with severe dopaminergic lesions, ref Bordia et al., 2010.

Each structure is given as a SMILES string. Like-named read-outs stand apart in the source and are kept apart here.

human α7 nAChRs, sequence (P36544 23-502): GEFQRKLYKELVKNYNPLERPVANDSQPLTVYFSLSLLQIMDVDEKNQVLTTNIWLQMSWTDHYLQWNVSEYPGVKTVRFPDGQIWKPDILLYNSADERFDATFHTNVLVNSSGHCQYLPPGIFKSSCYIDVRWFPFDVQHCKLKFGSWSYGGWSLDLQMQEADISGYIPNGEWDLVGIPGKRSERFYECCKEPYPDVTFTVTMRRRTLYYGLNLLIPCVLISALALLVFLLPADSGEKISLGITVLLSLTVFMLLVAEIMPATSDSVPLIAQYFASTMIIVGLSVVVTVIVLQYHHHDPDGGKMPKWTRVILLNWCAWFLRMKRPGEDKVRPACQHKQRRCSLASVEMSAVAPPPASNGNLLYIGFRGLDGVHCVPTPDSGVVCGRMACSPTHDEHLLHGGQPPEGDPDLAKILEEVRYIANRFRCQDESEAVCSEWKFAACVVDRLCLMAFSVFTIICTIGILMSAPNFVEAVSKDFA
muscle nAChRs, sequence (P07510 23-517): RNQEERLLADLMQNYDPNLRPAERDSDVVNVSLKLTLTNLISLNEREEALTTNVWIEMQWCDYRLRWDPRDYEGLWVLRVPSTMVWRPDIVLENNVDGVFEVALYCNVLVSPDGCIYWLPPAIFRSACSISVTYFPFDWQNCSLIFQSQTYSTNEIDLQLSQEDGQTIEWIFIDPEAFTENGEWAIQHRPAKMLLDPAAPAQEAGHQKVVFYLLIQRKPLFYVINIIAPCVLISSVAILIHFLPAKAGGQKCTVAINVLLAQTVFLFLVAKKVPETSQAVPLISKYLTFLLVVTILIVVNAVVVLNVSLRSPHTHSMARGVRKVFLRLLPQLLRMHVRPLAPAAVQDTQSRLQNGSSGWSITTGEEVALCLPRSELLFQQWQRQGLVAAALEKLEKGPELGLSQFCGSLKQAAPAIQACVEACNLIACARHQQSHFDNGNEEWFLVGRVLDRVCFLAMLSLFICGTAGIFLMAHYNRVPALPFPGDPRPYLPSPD
muscle nAChRs, sequence (Q07001 22-517): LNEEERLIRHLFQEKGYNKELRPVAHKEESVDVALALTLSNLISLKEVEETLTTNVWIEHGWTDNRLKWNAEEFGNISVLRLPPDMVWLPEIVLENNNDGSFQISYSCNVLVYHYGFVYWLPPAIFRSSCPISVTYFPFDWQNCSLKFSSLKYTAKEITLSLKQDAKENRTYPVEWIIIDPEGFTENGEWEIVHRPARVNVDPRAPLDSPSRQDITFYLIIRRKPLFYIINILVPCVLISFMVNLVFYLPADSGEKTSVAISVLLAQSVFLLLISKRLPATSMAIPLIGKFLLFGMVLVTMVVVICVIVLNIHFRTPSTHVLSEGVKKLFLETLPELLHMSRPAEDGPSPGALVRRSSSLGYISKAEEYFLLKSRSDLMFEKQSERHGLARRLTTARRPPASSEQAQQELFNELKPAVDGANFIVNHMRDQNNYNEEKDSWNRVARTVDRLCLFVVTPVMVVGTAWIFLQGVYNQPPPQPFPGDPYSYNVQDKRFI
muscle nAChRs, sequence (P11230 24-501, further chain): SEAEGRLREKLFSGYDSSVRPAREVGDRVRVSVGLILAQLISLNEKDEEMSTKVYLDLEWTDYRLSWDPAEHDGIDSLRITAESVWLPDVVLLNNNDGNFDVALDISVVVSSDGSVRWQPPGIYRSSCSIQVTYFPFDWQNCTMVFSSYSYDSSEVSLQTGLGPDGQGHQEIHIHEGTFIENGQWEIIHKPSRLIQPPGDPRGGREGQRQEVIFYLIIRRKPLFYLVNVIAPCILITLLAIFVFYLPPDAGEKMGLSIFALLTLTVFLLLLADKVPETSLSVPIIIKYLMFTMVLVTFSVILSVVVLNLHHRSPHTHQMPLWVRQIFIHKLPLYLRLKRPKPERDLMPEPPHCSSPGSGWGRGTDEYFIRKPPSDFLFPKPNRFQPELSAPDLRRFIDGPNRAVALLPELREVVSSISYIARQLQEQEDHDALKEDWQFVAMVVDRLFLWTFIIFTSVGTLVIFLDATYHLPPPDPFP
muscle nAChRs, sequence (P02708 21-457): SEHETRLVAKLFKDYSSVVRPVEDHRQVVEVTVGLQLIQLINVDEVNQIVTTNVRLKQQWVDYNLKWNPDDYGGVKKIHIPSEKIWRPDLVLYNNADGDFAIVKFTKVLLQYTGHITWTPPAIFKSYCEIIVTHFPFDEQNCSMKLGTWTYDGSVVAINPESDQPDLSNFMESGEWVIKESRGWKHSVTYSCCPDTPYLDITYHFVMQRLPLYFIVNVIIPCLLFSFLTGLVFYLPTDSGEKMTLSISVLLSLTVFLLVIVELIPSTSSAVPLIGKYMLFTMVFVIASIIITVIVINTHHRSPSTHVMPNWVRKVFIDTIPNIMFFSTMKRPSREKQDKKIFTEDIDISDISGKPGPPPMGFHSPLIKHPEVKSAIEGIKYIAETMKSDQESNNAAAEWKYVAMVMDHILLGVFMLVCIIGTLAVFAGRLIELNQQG
human α3β4 nAChRs, sequence (P32297 32-505): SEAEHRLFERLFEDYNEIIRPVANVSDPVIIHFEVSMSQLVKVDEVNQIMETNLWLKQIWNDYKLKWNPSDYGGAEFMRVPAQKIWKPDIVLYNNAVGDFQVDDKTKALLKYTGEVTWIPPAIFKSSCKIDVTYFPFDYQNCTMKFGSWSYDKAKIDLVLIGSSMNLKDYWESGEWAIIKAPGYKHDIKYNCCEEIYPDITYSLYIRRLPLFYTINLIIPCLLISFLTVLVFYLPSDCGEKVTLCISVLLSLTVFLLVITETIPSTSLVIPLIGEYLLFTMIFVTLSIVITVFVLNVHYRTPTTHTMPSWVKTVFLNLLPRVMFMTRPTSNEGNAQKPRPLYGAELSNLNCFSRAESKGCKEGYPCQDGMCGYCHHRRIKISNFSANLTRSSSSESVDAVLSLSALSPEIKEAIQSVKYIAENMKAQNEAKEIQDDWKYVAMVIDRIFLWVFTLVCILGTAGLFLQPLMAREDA
human α3β4 nAChRs, sequence (P30926 22-498): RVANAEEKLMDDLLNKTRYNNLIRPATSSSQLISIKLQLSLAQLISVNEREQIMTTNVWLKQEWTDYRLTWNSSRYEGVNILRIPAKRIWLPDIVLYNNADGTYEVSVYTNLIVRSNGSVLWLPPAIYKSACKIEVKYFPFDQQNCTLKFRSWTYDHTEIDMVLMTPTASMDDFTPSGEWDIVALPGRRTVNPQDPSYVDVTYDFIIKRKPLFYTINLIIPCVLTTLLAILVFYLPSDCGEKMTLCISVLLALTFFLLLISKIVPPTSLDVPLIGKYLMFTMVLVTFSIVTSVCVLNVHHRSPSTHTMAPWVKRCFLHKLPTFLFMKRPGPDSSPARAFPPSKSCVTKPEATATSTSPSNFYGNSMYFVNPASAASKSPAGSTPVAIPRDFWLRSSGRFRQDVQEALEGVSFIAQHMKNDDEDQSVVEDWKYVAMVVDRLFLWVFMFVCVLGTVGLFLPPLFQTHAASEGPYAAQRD

Consider `c1cncc(OC[C@@H]2CCN2)c1` [A85380], for which the “Effect on L-dopa-induced AIMs” value in [1] (6-OHDA lesioned rats, ref Huang et al., 2011b) is listed as “reduced L-dopa-induced AIMs”.
Turning to `CN1CCC[C@H]1c1cccnc1` [Nicotine], in assay [1] (study ended at this time, ref Bordia et al., 2008, Bordia et al., 2010), the “Persistence of the effect on L-dopa-induced AIMs with treatment” value is “at least 4 months”. At muscle nAChRs, this compound displayed a Ki of 3500 nM. For the same compound, in assay [2] (setting [7]), the “AIM subtypes significantly affected by nAChR compounds” value (“AIM subtypes significantly affected” for short) is on record as “Oral = forelimb”, the “Decrease in total AIM scores” value is listed as 35% and the “Total AIMs score” value is reported as approximately 75. Besides, in assay [3], the “Effect on L-dopa-induced dyskinesias” value is listed as “reduced several components of L-dopa-induced dyskinesias”.
As to `OCCCCC#Cc1cncc(OC[C@@H]2CCN2)c1` [Sazetidine, 6-(5-(((S)-azetidin-2-yl)methoxy)pyridine-3-yl)hex-5-yn-1-ol], the Ki at human α7 nAChRs was 3300 nM; at muscle nAChRs it was 180 ± 84 nM; at human α3β4 nAChRs, 30 ± 2 nM. For the same compound, the “Effect on L-dopa-induced AIMs” value in assay [4] (0.5 mg/kg sc twice daily, L-dopa 8 mg/kg plus benserazide) is “no effect”; in assay [4] (1.0 mg/kg sc twice daily, L-dopa 8 mg/kg plus benserazide, P < 0.05), “decline in total, oral and forelimb AIMs”; in assay [4] (2.0 mg/kg sc twice daily, compared with 1.0 mg/kg dose, data not shown), “Results were similar”. Further, the “AIM subtypes significantly affected” value in [4] is on record as “Oral = forelimb”. In addition, the “Decrease in total AIM scores” value in assay [4] stood at 23%. For the same compound, in assay [4], the “Reduction in L-dopa-induced AIMs” value is 23–32%. In addition, in [4], the “Total AIMs score” value is approximately 75. Besides, the EC50 in assay [5] is 1 nM.
Regarding `CN[C@@H](C)C/C=C/c1cncc(OC)c1` [TC-2696], the Ki at human α7 nAChRs (read-out: Ki α7 nAChRs, membrane binding, 3H-epibatidine, average ± SEM) was determined as 85000 nM. In assay [4] (1.0 mg/kg/d via minipump, L-dopa 8 mg/kg plus benserazide 15 mg/kg sc), the “Effect on L-dopa-induced AIMs” value is recorded as “fewer total L-dopa-induced AIMs”. In addition, the “Effect on L-dopa-induced AIMs” value in assay [4] ([…] via minipump, L-dopa 8 mg/kg plus benserazide) was “results similar to those at the 1.0 mg/kg/d dose of the compound, except for a significant decline in forelimb AIMs”. In assay [4], the “AIM subtypes significantly affected” value is reported as “Axial > forelimb”, the “Decrease in total AIM scores” value is reported as 30%, the “Reduction in L-dopa-induced AIMs” value is 23–32% and the “Total AIMs score” value is listed as approximately 75. Further, the “% Contralateral limb use, nAChR compound” value in assay [6] (OFF L-dopa (before L-dopa)) is recorded as 3.27 ± 1.5%. For the same compound, in [6] (ON L-dopa (60 min after L-dopa)), the “% Contralateral limb use, nAChR compound” value worked out at 35.6 ± 13.1%. The “Effect on parkinsonism (forepaw asymmetry test)” value in assay [6] (result in words) is “no significant effect”.
Regarding `c1cnc2cc3c(cc2n1)[C@@H]1CNC[C@H]3C1` [Varenicline], the “Decrease in total AIM scores” value in assay [2] (severely lesioned rats, non-significant, ref Huang et al., 2011b) is recorded as 10%. The “Total AIMs score” value in assay [2] (severely lesioned rats, ref Huang et al., 2011b) is listed as approximately 60.
With `CNC1(C)C2CCC(C2)C1(C)C` (stereo not shown) [mecamylamine], the “Effect on L-dopa-induced AIMs” value in assay [1] (parkinsonian rats, ref Bordia et al., 2010) is “attenuated AIMs”.

One may read the Ki as the equilibrium dissociation constant of an inhibitor or competing ligand from its target. Broadly, the EC50 is the concentration giving half of the maximal effect.

The record behind these values is paper PMC3685407 (Neuropharmacology, 2013).
